# Results as given in ChEMBL document CHEMBL1142148, “Antibiotic susceptibility profile of bifidobacteria as affected by oxgall, acid, and hydrogen peroxide stress” (2007).
# Assays:
# Bifidobacterium longum [1] = assay: Antimicrobial activity against 90 mins oxgall-stressed Bifidobacterium longum P/N 601377 after 18 hrs; format: functional
# Outline: (§1)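 Cells pelleted from mid-log MRS culture and resuspended in MRS (initial pH 6.5) with 0.3% (wt/vol) oxgall for 90 min anaerobically at 37°C. They were then regrown in MRS pH 6.5 for 24 h (footnote: 18 h) anaerobically and tested for MIC by the same broth microdilution assay. Median of four repetitions.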
# Bifidobacterium breve [2] = assay: Antimicrobial activity against 90 mins hydrogen peroxide-stressed Bifidobacterium breve R0070 after 18 hrs; format: functional
# Outline: (§2)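 Stress applied for 90 min at 37°C under anaerobic conditions, using MRS (initial pH 6.5) containing H2O2 at each strain's own inhibitory concentration. The H2O2 level was set beforehand by microplate tolerance testing. Challenged cells were regrown in MRS for 24 h (footnote: 18 h) before MIC testing by broth microdilution. Median of four repetitions.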
# Bifidobacterium longum [3] = assay: Antimicrobial activity against 90 mins hydrogen peroxide-stressed Bifidobacterium longum R0175 after 18 hrs; format: functional; outline: as §2
# Bifidobacterium breve [4] = assay: Antimicrobial activity against 90 mins hydrogen peroxide-stressed Bifidobacterium breve ATCC 15700 after 18 hrs; format: functional; outline: as §2
# Bifidobacterium longum [5] = assay: Antimicrobial activity against 90 mins hydrogen peroxide-stressed Bifidobacterium longum ATCC 15707 after 18 hrs; format: functional; outline: as §2
# Bifidobacterium bifidum [6] = assay: Antimicrobial activity against 90 mins oxgall-stressed Bifidobacterium bifidum BB12 after 18 hrs; format: functional; outline: as §1
# Bifidobacterium longum [7] = assay: Antimicrobial activity against 60 min 1 M HCl-stressed Bifidobacterium longum ATCC 15707 after 18 hrs; format: functional
# Outline: (§3)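 Mid-log MRS culture pelleted and resuspended in MRS broth brought to pH 2.0 with 1 M HCl, held anaerobically at 37°C for 60 min, then subcultured in MRS (pH 6.5) for 24 h anaerobically before MIC testing by broth microdilution (as for unstressed cells). Table footnote gives 18 h anaerobic regrowth after the stress. MIC is the median of four repetitions.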
# Bifidobacterium breve [8] = assay: Antimicrobial activity against 90 mins oxgall-stressed Bifidobacterium breve ATCC 15700 after 18 hrs; format: functional; outline: as §1
# Bifidobacterium longum [9] = assay: Antimicrobial activity against 60 min 1 M HCl-stressed Bifidobacterium longum P/N 601377 after 18 hrs; format: functional; outline: as §3
# Bifidobacterium animalis [10] = assay: Antimicrobial activity against Bifidobacterium animalis ATCC 27536; format: functional
# Outline: (§4)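 Broth microdilution in MRS plus 0.05% L-cysteine-HCl. Mid-log culture adjusted to OD650 0.1, giving about 2.5 × 10^4 to 5.0 × 10^4 CFU/well, then added to twofold serial dilutions of agent. Plates incubated anaerobically at 37°C for 18 h and read at OD650. MIC is the lowest concentration matching the uninoculated blank OD, taken as the median of four repeats.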
# Bifidobacterium bifidum [11] = assay: Antimicrobial activity against 90 mins hydrogen peroxide-stressed Bifidobacterium bifidum R0071 after 18 hrs; format: functional; outline: as §2
# Bifidobacterium animalis [12] = assay: Antimicrobial activity against 90 mins hydrogen peroxide-stressed Bifidobacterium animalis ATCC 27536 after 18 hrs; format: functional; outline: as §2
# Bifidobacterium breve [13] = assay: Antimicrobial activity against 90 mins oxgall-stressed Bifidobacterium breve R0070 after 18 hrs; format: functional; outline: as §1
# [14] = Antimicrobial activity against Bifidobacterium infantis ATCC 15697; format: functional, Bifidobacterium longum subsp. infantis; conditions: Bifidobacterium longum; outline: as §4
# Bifidobacterium longum [15] = assay: Antimicrobial activity against 90 mins oxgall-stressed Bifidobacterium longum ATCC 15707 after 18 hrs; format: functional; outline: as §1
# Bifidobacterium bifidum [16] = assay: Antimicrobial activity against Bifidobacterium bifidum ATCC 15696; format: functional; outline: as §4
# [17] = test system: Bifidobacterium thermophilum; assay: Antimicrobial activity against 90 mins oxgall-stressed Bifidobacterium thermophilum ATCC 25866 after 18 hrs; format: functional; outline: as §1
# [18] = test system: Bifidobacterium pseudolongum; assay: Antimicrobial activity against Bifidobacterium pseudolongum ATCC 25562; format: functional; outline: as §4
# Bifidobacterium longum [19] = assay: Antimicrobial activity against 90 mins hydrogen peroxide-stressed Bifidobacterium longum P/N 601377 after 18 hrs; format: functional; outline: as §2
# Bifidobacterium animalis [20] = assay: Antimicrobial activity against 60 min 1 M HCl-stressed Bifidobacterium animalis ATCC 27536 after 18 hrs; format: functional; outline: as §3
# [21] = Antimicrobial activity against 90 mins oxgall-stressed Bifidobacterium infantis ATCC 15697 after 18 hrs; format: functional, Bifidobacterium longum subsp. infantis; conditions: Bifidobacterium longum; outline: as §1
# [22] = test system: Bifidobacterium pseudolongum; assay: Antimicrobial activity against 60 min 1 M HCl-stressed Bifidobacterium pseudolongum ATCC 25562 after 18 hrs; format: functional; outline: as §3
# Bifidobacterium longum [23] = assay: Antimicrobial activity against Bifidobacterium longum P/N 601377; format: functional; outline: as §4
# Bifidobacterium longum [24] = assay: Antimicrobial activity against 90 mins oxgall-stressed Bifidobacterium longum R0175 after 18 hrs; format: functional; outline: as §1
# Bifidobacterium breve [25] = assay: Antimicrobial activity against 60 min 1 M HCl-stressed Bifidobacterium breve ATCC 15700 after 18 hrs; format: functional; outline: as §3
# [26] = test system: Bifidobacterium thermophilum; assay: Antimicrobial activity against 60 min 1 M HCl-stressed Bifidobacterium thermophilum ATCC 25866 after 18 hrs; format: functional; outline: as §3
# Bifidobacterium longum [27] = assay: Antimicrobial activity against 60 min 1 M HCl-stressed Bifidobacterium longum R0175 after 18 hrs; format: functional; outline: as §3
# Bifidobacterium longum [28] = assay: Antimicrobial activity against Bifidobacterium longum R0175; format: functional; outline: as §4
# [29] = test system: Bifidobacterium thermophilum; assay: Antimicrobial activity against Bifidobacterium thermophilum ATCC 25866; format: functional; outline: as §4
# Bifidobacterium longum [30] = assay: Antimicrobial activity against Bifidobacterium longum ATCC 15708; format: functional; outline: as §4
# Bifidobacterium bifidum [31] = assay: Antimicrobial activity against 60 min 1 M HCl-stressed Bifidobacterium bifidum BB12 after 18 hrs; format: functional; outline: as §3
# Bifidobacterium bifidum [32] = assay: Antimicrobial activity against Bifidobacterium bifidum R0071; format: functional; outline: as §4
# Bifidobacterium bifidum [33] = assay: Antimicrobial activity against 90 mins oxgall-stressed Bifidobacterium bifidum R0071 after 18 hrs; format: functional; outline: as §1
# Bifidobacterium longum [34] = assay: Antimicrobial activity against 90 mins hydrogen peroxide-stressed Bifidobacterium longum ATCC 15708 after 18 hrs; format: functional; outline: as §2
# Bifidobacterium animalis [35] = assay: Antimicrobial activity against 90 mins oxgall-stressed Bifidobacterium animalis ATCC 27536 after 18 hrs; format: functional; outline: as §1
# [36] = test system: Bifidobacterium pseudolongum; assay: Antimicrobial activity against 90 mins oxgall-stressed Bifidobacterium pseudolongum ATCC 25562 after 18 hrs; format: functional; outline: as §1
# Bifidobacterium bifidum [37] = assay: Antimicrobial activity against 90 mins oxgall-stressed Bifidobacterium bifidum ATCC 15696 after 18 hrs; format: functional; outline: as §1
# Bifidobacterium breve [38] = assay: Antimicrobial activity against Bifidobacterium breve R0070; format: functional; outline: as §4
# Bifidobacterium bifidum [39] = assay: Antimicrobial activity against Bifidobacterium bifidum BB12; format: functional; outline: as §4
# Bifidobacterium longum [40] = assay: Antimicrobial activity against 90 mins oxgall-stressed Bifidobacterium longum ATCC 15708 after 18 hrs; format: functional; outline: as §1
# Bifidobacterium bifidum [41] = assay: Antimicrobial activity against 60 min 1 M HCl-stressed Bifidobacterium bifidum R0071 after 18 hrs; format: functional; outline: as §3
# Bifidobacterium breve [42] = assay: Antimicrobial activity against 60 min 1 M HCl-stressed Bifidobacterium breve R0070 after 18 hrs; format: functional; outline: as §3
# [43] = Antimicrobial activity against 60 min 1 M HCl-stressed Bifidobacterium infantis ATCC 15697 after 18 hrs; format: functional, Bifidobacterium longum subsp. infantis; conditions: Bifidobacterium longum; outline: as §3
# Bifidobacterium bifidum [44] = assay: Antimicrobial activity against 90 mins hydrogen peroxide-stressed Bifidobacterium bifidum BB12 after 18 hrs; format: functional; outline: as §2
# Bifidobacterium breve [45] = assay: Antimicrobial activity against Bifidobacterium breve ATCC 15700; format: functional; outline: as §4
# Bifidobacterium longum [46] = assay: Antimicrobial activity against Bifidobacterium longum ATCC 15707; format: functional; outline: as §4
# [47] = test system: Bifidobacterium thermophilum; assay: Antimicrobial activity against 90 mins hydrogen peroxide-stressed Bifidobacterium thermophilum ATCC 25866 after 18 hrs; format: functional; outline: as §2
smiles,measurement,setting,value
CN[C@H](CC(C)C)C(=O)N[C@H]1C(=O)N[C@@H](CC(N)=O)C(=O)N[C@H]2C(=O)N[C@H]3C(=O)N[C@H](C(=O)N[C@H](C(=O)O)c4cc(O)cc(O)c4-c4cc3ccc4O)[C@H](O)c3ccc(c(Cl)c3)Oc3cc2cc(c3O[C@@H]2O[C@H](CO)[C@@H](O)[C@H](O)[C@H]2O[C@H]2C[C@](C)(N)[C@H](O)[C@H](C)O2)Oc2ccc(cc2Cl)[C@H]1O [VANCOMYCIN],MIC,Bifidobacterium longum [1],> 500 µg/mL
same,MIC,Bifidobacterium breve [2],> 500 µg/mL
same,MIC,Bifidobacterium longum [3],> 500 µg/mL
same,MIC,Bifidobacterium breve [4],> 500 µg/mL
same,MIC,Bifidobacterium longum [5],> 500 µg/mL
same,MIC,Bifidobacterium bifidum [6],> 500 µg/mL
same,MIC,Bifidobacterium longum [7],> 500 µg/mL
same,MIC,Bifidobacterium breve [8],> 500 µg/mL
same,MIC,Bifidobacterium longum [9],> 500 µg/mL
same,MIC,Bifidobacterium animalis [10],500 µg/mL
same,MIC,Bifidobacterium bifidum [11],> 500 µg/mL
same,MIC,Bifidobacterium animalis [12],> 500 µg/mL
same,MIC,Bifidobacterium breve [13],> 500 µg/mL
same,MIC,[14],> 500 µg/mL
same,MIC,Bifidobacterium longum [15],> 500 µg/mL
same,MIC,Bifidobacterium bifidum [16],> 500 µg/mL
same,MIC,[17],> 500 µg/mL
same,MIC,[18],> 500 µg/mL
same,MIC,Bifidobacterium longum [19],> 500 µg/mL
same,MIC,Bifidobacterium animalis [20],> 500 µg/mL
same,MIC,[21],0.98 µg/mL
same,MIC,[22],0.98 µg/mL
same,MIC,Bifidobacterium longum [23],> 500 µg/mL
same,MIC,Bifidobacterium longum [24],> 500 µg/mL
same,MIC,Bifidobacterium breve [25],> 500 µg/mL
same,MIC,[26],> 500 µg/mL
same,MIC,Bifidobacterium longum [27],0.98 µg/mL
same,MIC,Bifidobacterium longum [28],500 µg/mL
same,MIC,[29],> 500 µg/mL
same,MIC,Bifidobacterium longum [30],500 µg/mL
same,MIC,Bifidobacterium bifidum [31],> 500 µg/mL
same,MIC,Bifidobacterium bifidum [32],500 µg/mL
same,MIC,Bifidobacterium bifidum [33],> 500 µg/mL
same,MIC,Bifidobacterium longum [34],> 500 µg/mL
same,MIC,Bifidobacterium animalis [35],1.9 µg/mL
same,MIC,[36],0.98 µg/mL
same,MIC,Bifidobacterium bifidum [37],> 500 µg/mL
same,MIC,Bifidobacterium breve [38],500 µg/mL
same,MIC,Bifidobacterium bifidum [39],> 500 µg/mL
same,MIC,Bifidobacterium longum [40],0.98 µg/mL
same,MIC,Bifidobacterium bifidum [41],> 500 µg/mL
same,MIC,Bifidobacterium breve [42],> 500 µg/mL
same,MIC,[43],0.98 µg/mL
same,MIC,Bifidobacterium bifidum [44],> 500 µg/mL
same,MIC,Bifidobacterium breve [45],> 500 µg/mL
same,MIC,Bifidobacterium longum [46],500 µg/mL
same,MIC,[47],> 500 µg/mL
